Reference: ChEMBL document CHEMBL1153215, “Investigation of the sequence and length dependence for cell-penetrating prenylated peptides” (Bioorg Med Chem Lett, 2010)
Where a SMILES comes first, the peptide text is derived from it. Bridges are numbered along the chain shown (N, C = ends). Roman numbers before positions name the chains, in order. The star is where a group is joined. Geranylgeranyl = CC(C)=CCC/C(C)=C/CC/C(C)=C/CC/C(C)=C/C*; Acryloyl(2E,3-(2-furyl)) = O=C(/C=C/c1ccco1)*

Experiments:
Assay type in all cases: ADME, cell-based; call rule not given here
HeLa [1] = assay: Cellular uptake in human HeLa cells at 0.3 to 3 uM after 1 hr by confocal laser-scanning microscopy
Summary of the method: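 Fluorescein-labelled peptides were incubated with HeLa cells for 1 h, then the cells were washed. Cells were either fixed in 3.7% formaldehyde (1 μM peptide) or imaged live without fixation (3 μM peptide). Hoechst stained the nucleus and wheat germ agglutinin–Alexa Fluor 594 stained the plasma membrane. Internalization was viewed by confocal microscopy.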

HeLa [2] = assay: Cellular uptake in human HeLa cells at 0.3 to 3 uM by FACS
Summary of the method: (§1)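 HeLa cells were incubated with 0.3, 1.0 or 3.0 μM fluorescein-linked peptide for 1 h at 37 °C. Cells were then trypsinized and washed to remove surface-bound peptide. Fluorescence of 10,000 cells was read by flow cytometry, in triplicate. Values are geometric mean relative fluorescence ± standard deviation.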

HeLa [3] = assay: Cellular uptake in human HeLa cells at […] at 4 degC condition by FACS
Summary of the method: as §1, with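 “with” for “with 0.3,”, “1.0” for “1.0 or 3.0”, “at 4 °C,” for “for 1 h”, “°C, or under ATP-depleting conditions.” for “°C.”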

HeLa [4] = assay: Cellular uptake in human HeLa cells at 0.3 to 3 uM at 37 degC condition by FACS; summary of the method: as §1

Activity (HeLa [1])	Activity (HeLa [2])	Activity (HeLa [3])	Activity (HeLa [4])	Structure (SMILES)
Active	Active	Active	Active	CC(C)=CCC/C(C)=C/CC/C(C)=C/CC/C(C)=C/CSC[C@H](NC(=O)[C@H](CCCNC(=N)N)NC(=O)[C@H](CCCNC(=N)N)NC(=O)/C=C/c1ccco1)C(N)=O
Active	Active	Active	Active	CC(C)=CCC/C(C)=C/CC/C(C)=C/CC/C(C)=C/CSC[C@H](NC(=O)[C@H](CCCNC(=N)N)NC(=O)/C=C/c1ccco1)C(N)=O
Active	Active	Active	Active	CC(=O)N[C@@H](CCCCNC(=O)/C=C/c1ccco1)C(=O)N[C@@H](C)C(=O)N[C@@H](C)C(=O)N[C@@H](C)C(=O)N[C@@H](CO)C(=O)N[C@@H](CCCNC(=N)N)C(=O)N[C@@H](CCCNC(=N)N)C(=O)N[C@@H](CSC/C=C(\C)CC/C=C(\C)CC/C=C(\C)CCC=C(C)C)C(N)=O (Ac-K(Acryloyl(2E,3-(2-furyl)))AAASRRC(Geranylgeranyl)-NH2)
Active	Active	Active	Active	CC(=O)N[C@@H](CCCCNC(=O)/C=C/c1ccco1)C(=O)N[C@@H](C)C(=O)N[C@@H](CO)C(=O)N[C@@H](CCCNC(=N)N)C(=O)N[C@@H](CCCNC(=N)N)C(=O)N[C@@H](CSC/C=C(\C)CC/C=C(\C)CC/C=C(\C)CCC=C(C)C)C(N)=O (Ac-K(Acryloyl(2E,3-(2-furyl)))ASRRC(Geranylgeranyl)-NH2)
Active	Active	Active	Active	CC[C@H](C)[C@H](NC(=O)[C@H](CCCCN)NC(=O)[C@@H](NC(=O)[C@H](CC(N)=O)NC(=O)[C@H](CCCNC(=N)N)NC(=O)[C@@H](N)CSSC[C@H](NC(=O)[C@H](CCCNC(=N)N)NC(=O)[C@H](CCCNC(=N)N)NC(=O)[C@H](CO)NC(=O)[C@H](CCCCN)NC(=O)[C@H](CCCCN)NC(=O)/C=C/c1ccco1)C(=O)N[C@H](C(=O)N[C@@H](CC(C)C)C(=O)N[C@@H](CC(C)C)C(=O)O)C(C)C)[C@@H](C)CC)C(=O)N[C@@H](Cc1c[nH]c2ccccc12)C(=O)N[C@@H](Cc1ccccc1)C(=O)N[C@@H](CCC(N)=O)C(=O)N[C@@H](CC(N)=O)C(=O)N[C@@H](CCCNC(=N)N)C(=O)N[C@@H](CCCNC(=N)N)C(=O)N[C@@H](CC(N)=O)C(=O)N[C@@H](CC(C)C)C(=O)N[C@@H](CCCCN)C(=O)N[C@@H](Cc1c[nH]c2ccccc12)C(=O)N[C@@H](CCCCN)C(=O)N[C@@H](CCCCN)C(=O)O (I: H-CRNIKIWFQNRRNLKWKK-OH / II: {Acryloyl(2E,3-(2-furyl))}-KKSRRCVLL-OH; disulfide I:1-II:6)
